Results: ChEMBL document CHEMBL1649483, “Molecular analysis of the gyrA and gyrB quinolone resistance-determining regions of fluoroquinolone-resistant Clostridium difficile mutants selected in vitro” (2009)
≈ marks a conversion by molar mass, not a printed value.

Key:
Assay type in all cases: functional
Clostridioides difficile [1] = experiment: Antimicrobial activity against Clostridium difficile A422h harboring GyrA Asp81Asn mutant gene selected after 8 ug/ml of moxifloxacin by Etest method
Outline: (§1)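 Stable in vitro-selected mutant tested for gatifloxacin susceptibility by Etest, per the manufacturer's instructions, with an 8 μg/ml breakpoint. For selection, the parent was grown in antibiotic-free brain heart infusion (BHI) for 24 h at 35°C under anaerobic conditions. […] Later steps used double the MIC. Stability was confirmed by three subcultures.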

Clostridioides difficile [2] = experiment: Antimicrobial activity against Clostridium difficile A422i harboring GyrA Asp81Asn mutant gene selected after 8 ug/ml of moxifloxacin by Etest method; outline: as §1
Clostridioides difficile [3] = experiment: Antimicrobial activity against Clostridium difficile 630e selected after 4 ug/ml of moxifloxacin by Etest method; outline: as §1
Clostridioides difficile [4] = experiment: Antimicrobial activity against Clostridium difficile BI2b harboring GyrB Arg447Lys mutant gene selected after 2 ug/ml of moxifloxacin by Etest method; outline: as §1
Clostridioides difficile [5] = experiment: Antimicrobial activity against Clostridium difficile C253B selected after 4 ug/ml of levofloxacin by Etest method
Clostridioides difficile [6] = experiment: Antimicrobial activity against Clostridium difficile CD5A harboring GyrB Ser416Ala mutant gene selected after 4 ug/ml of levofloxacin by Etest method
Clostridioides difficile [7] = experiment: Antimicrobial activity against Clostridium difficile CD5E harboring GyrB Ser416Ala mutant gene selected after 8 ug/ml of levofloxacin by Etest method
Clostridioides difficile [8] = experiment: Antimicrobial activity against Clostridium difficile 630E harboring GyrA Ala118Val mutant gene selected after 8 ug/ml of levofloxacin by Etest method; outline: as §1
Clostridioides difficile [9] = experiment: Antimicrobial activity against Clostridium difficile BI2A selected after 4 ug/ml of levofloxacin by Etest method; outline: as §1
Clostridioides difficile [10] = experiment: Antimicrobial activity against Clostridium difficile BI2B selected after 4 ug/ml of levofloxacin by Etest method; outline: as §1
Clostridioides difficile [11] = experiment: Antimicrobial activity against Clostridium difficile BI2D harboring GyrB Glu466Lys mutant gene selected after 8 ug/ml of levofloxacin by Etest method; outline: as §1
Clostridioides difficile [12] = experiment: Antimicrobial activity against Clostridium difficile BI2E harboring GyrB Glu466Lys mutant gene selected after 8 ug/ml of levofloxacin by Etest method; outline: as §1
Clostridioides difficile [13] = experiment: Antimicrobial activity against Clostridium difficile C253 expressing tcdA and tcdB gene by Etest method
Outline: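 Parent clinical or nontoxigenic isolate tested for gatifloxacin susceptibility by Etest, run per the manufacturer's instructions; a fluoroquinolone breakpoint of 8 μg/ml was applied.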

Clostridioides difficile [14] = experiment: Antimicrobial activity against Clostridium difficile C253i harboring GyrA Ala118Ser mutant gene selected after 8 ug/ml of moxifloxacin by Etest method
Clostridioides difficile [15] = experiment: Antimicrobial activity against Clostridium difficile CD5h harboring GyrA Ala92Glu and GyrB Ser416Ala mutant genes selected after 8 ug/ml of moxifloxacin by Etest method
Clostridioides difficile [16] = experiment: Antimicrobial activity against Clostridium difficile CD5 2-g harboring GyrA Ala118Ser, Thr82Ala and GyrB Ser416Ala mutant genes selected after 8 ug/ml of moxifloxacin by Etest method
Clostridioides difficile [17] = experiment: Antimicrobial activity against Clostridium difficile CD5h harboring GyrA Ala118Ser, Thr82Ala and GyrB Ser416Ala mutant gene selected after 8 ug/ml of moxifloxacin by Etest method
Clostridioides difficile [18] = experiment: Antimicrobial activity against Clostridium difficile CD5i harboring GyrA Ala118Ser, Thr82Ala and GyrB Ser416Ala mutant genes selected after 8 ug/ml of moxifloxacin by Etest method
Clostridioides difficile [19] = experiment: Antimicrobial activity against Clostridium difficile A422e selected after 4 ug/ml of moxifloxacin by Etest method; outline: as §1
Clostridioides difficile [20] = experiment: Antimicrobial activity against Clostridium difficile 630b selected after 2 ug/ml of moxifloxacin by agar dilution method
Clostridioides difficile [21] = experiment: Antimicrobial activity against Clostridium difficile 630f selected after 4 ug/ml of moxifloxacin by agar dilution method
Clostridioides difficile [22] = experiment: Antimicrobial activity against Clostridium difficile 630i harboring GyrB […] mutant gene selected after 8 ug/ml of moxifloxacin by agar dilution method
Clostridioides difficile [23] = experiment: Antimicrobial activity against Clostridium difficile BI2b harboring GyrB Arg447Lys mutant gene selected after 2 ug/ml of moxifloxacin by agar dilution method
Clostridioides difficile [24] = experiment: Antimicrobial activity against Clostridium difficile C253A selected after 4 ug/ml of levofloxacin by agar dilution method
Clostridioides difficile [25] = experiment: Antimicrobial activity against Clostridium difficile C253B selected after 4 ug/ml of levofloxacin by agar dilution method
Clostridioides difficile [26] = experiment: Antimicrobial activity against Clostridium difficile CD5A harboring GyrB Ser416Ala mutant gene selected after 4 ug/ml of levofloxacin by agar dilution method
Clostridioides difficile [27] = experiment: Antimicrobial activity against Clostridium difficile CD5C harboring GyrB Ser416Ala mutant gene selected after 4 ug/ml of levofloxacin by agar dilution method
Clostridioides difficile [28] = experiment: Antimicrobial activity against Clostridium difficile CD5D harboring GyrB Ser416Ala mutant gene selected after 8 ug/ml of levofloxacin by agar dilution method
Clostridioides difficile [29] = experiment: Antimicrobial activity against Clostridium difficile 630 expressing tcdA and tcdB gene by agar dilution method
Clostridioides difficile [30] = experiment: Antimicrobial activity against Clostridium difficile A422H harboring GyrA Thr82Ile and GyrB Leu451Phe mutant genes selected after 8 ug/ml of levofloxacin by agar dilution method
Clostridioides difficile [31] = experiment: Antimicrobial activity against Clostridium difficile 630B selected after 4 ug/ml of levofloxacin by agar dilution method
Clostridioides difficile [32] = experiment: Antimicrobial activity against Clostridium difficile 630C selected after 4 ug/ml of levofloxacin by agar dilution method
Clostridioides difficile [33] = experiment: Antimicrobial activity against Clostridium difficile 630D harboring GyrA Ala118Val mutant gene selected after 8 ug/ml of levofloxacin by agar dilution method
Clostridioides difficile [34] = experiment: Antimicrobial activity against Clostridium difficile 630F harboring GyrA Ala118Val mutant gene selected after 8 ug/ml of levofloxacin by agar dilution method
Clostridioides difficile [35] = experiment: Antimicrobial activity against Clostridium difficile BI2B selected after 4 ug/ml of levofloxacin by agar dilution method
Clostridioides difficile [36] = experiment: Antimicrobial activity against Clostridium difficile C253e selected after 4 ug/ml of moxifloxacin by agar dilution method
Clostridioides difficile [37] = experiment: Antimicrobial activity against Clostridium difficile C253h harboring GyrA Ala118Ser mutant gene selected after 8 ug/ml of moxifloxacin by agar dilution method
Clostridioides difficile [38] = experiment: Antimicrobial activity against Clostridium difficile CD5 2-g harboring GyrA Ala118Ser, Thr82Ala and GyrB Ser416Ala mutant genes selected after 8 ug/ml of moxifloxacin by agar dilution method
Clostridioides difficile [39] = experiment: Antimicrobial activity against Clostridium difficile CD5h harboring GyrA Ala118Ser, Thr82Ala and GyrB Ser416Ala mutant genes selected after 8 ug/ml of moxifloxacin by agar dilution method
Clostridioides difficile [40] = experiment: Antimicrobial activity against Clostridium difficile A422a selected after 2 ug/ml of moxifloxacin by agar dilution method

Compound: COc1c(N2CCNC(C)C2)c(F)cc2c(=O)c(C(=O)O)cn(C3CC3)c12 (stereo not given) [GATIFLOXACIN]
- MIC (Clostridioides difficile [1]): ≥ 32 µg/mL
- MIC (Clostridioides difficile [2]): ≥ 32 µg/mL
- MIC (Clostridioides difficile [3]): 2 µg/mL
- MIC (Clostridioides difficile [4]): 1.5 µg/mL
- MIC (Clostridioides difficile [5]): 0.5 µg/mL
- MIC (Clostridioides difficile [6]): 0.5 µg/mL
- MIC (Clostridioides difficile [7]): 2 µg/mL
- MIC (Clostridioides difficile [8]): 3 µg/mL
- MIC (Clostridioides difficile [9]): 2 µg/mL
- MIC (Clostridioides difficile [10]): 2 µg/mL
- MIC (Clostridioides difficile [11]): ≥ 32 µg/mL
- MIC (Clostridioides difficile [12]): ≥ 32 µg/mL
- MIC (Clostridioides difficile [13]): 0.5 µg/mL (≈ 1.33 µM)
- MIC (Clostridioides difficile [14]): 8 µg/mL
- MIC (Clostridioides difficile [15]): 3 µg/mL
- MIC (Clostridioides difficile [16]): 16 µg/mL
- MIC (Clostridioides difficile [17]): 16 µg/mL
- MIC (Clostridioides difficile [18]): 16 µg/mL
- MIC (Clostridioides difficile [19]): 1.5 µg/mL

Compound: C[C@H]1COc2c(N3CCN(C)CC3)c(F)cc3c(=O)c(C(=O)O)cn1c23.C[C@H]1COc2c(N3CCN(C)CC3)c(F)cc3c(=O)c(C(=O)O)cn1c23.O [LEVOFLOXACIN]
- MIC (Clostridioides difficile [20]): 4 µg/mL
- MIC (Clostridioides difficile [21]): 4 µg/mL
- MIC (Clostridioides difficile [22]): 64 µg/mL
- MIC (Clostridioides difficile [23]): 8 µg/mL
- MIC (Clostridioides difficile [24]): 1 µg/mL
- MIC (Clostridioides difficile [25]): 1 µg/mL
- MIC (Clostridioides difficile [26]): 1 µg/mL
- MIC (Clostridioides difficile [27]): 1 µg/mL
- MIC (Clostridioides difficile [28]): 2 µg/mL
- MIC (Clostridioides difficile [29]): 2 µg/mL
- MIC (Clostridioides difficile [30]): 64 µg/mL
- MIC (Clostridioides difficile [31]): 1 µg/mL
- MIC (Clostridioides difficile [32]): 1 µg/mL
- MIC (Clostridioides difficile [33]): 8 µg/mL
- MIC (Clostridioides difficile [34]): 8 µg/mL
- MIC (Clostridioides difficile [35]): 1 µg/mL
- MIC (Clostridioides difficile [36]): 4 µg/mL
- MIC (Clostridioides difficile [37]): 64 µg/mL
- MIC (Clostridioides difficile [38]): 64 µg/mL
- MIC (Clostridioides difficile [39]): 64 µg/mL
- MIC (Clostridioides difficile [40]): 4 µg/mL
